ALR inh: blocks human ALR sulfhydryl oxidase activity; purified ALR, DTT oxidation, H2O2 HRP-luminol luminescence; inhibition, % (no concentration beside the values); 290,000 compounds, 3.8% hits; AID 485317;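 active = mean replicate inhibition above about 79%, with every replicate also reaching it, limit read from the data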
Target sequence (P55789 whole entry, looked up): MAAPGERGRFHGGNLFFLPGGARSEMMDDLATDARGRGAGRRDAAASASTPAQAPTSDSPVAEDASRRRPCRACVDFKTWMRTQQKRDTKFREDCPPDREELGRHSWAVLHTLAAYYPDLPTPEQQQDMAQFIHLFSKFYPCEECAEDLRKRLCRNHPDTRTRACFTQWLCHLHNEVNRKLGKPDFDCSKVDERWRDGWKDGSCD
ZTA DNA inh: counter-screen for EBNA-1 inhibitors: inhibitors of Epstein-Barr virus ZTA. ZTA-DNA binding, fluorescence polarization. inhibition, % at 11 µM. 320,000 compounds, 0.15% hits. AID 2234; in the data active = inhibition above about 33%
Target sequence (P03206 whole entry, looked up): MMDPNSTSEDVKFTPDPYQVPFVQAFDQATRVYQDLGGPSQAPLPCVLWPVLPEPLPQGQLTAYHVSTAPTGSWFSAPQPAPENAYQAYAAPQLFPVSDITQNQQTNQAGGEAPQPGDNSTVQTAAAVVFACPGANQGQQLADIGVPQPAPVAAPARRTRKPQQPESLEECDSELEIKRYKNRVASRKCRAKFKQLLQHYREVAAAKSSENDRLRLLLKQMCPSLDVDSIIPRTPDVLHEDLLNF
HCV NS3 hel inh: HCV NS3 helicase inhibition; inhibition, % at 10.9 µM; NS3 helicase DNA unwinding, Cy5 molecular beacon fluorescence; 290,000 compounds, 0.56% hits;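 active = inhibition above the mean of all tested compounds plus 3 SD, set per campaign, cut at about 35% in these data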
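Compound dosing – single dose, 10.9 µM nominal final, DMSO 0.8% final · System – NS3 helicase fragment of HCV · Buffer or medium – MOPS pH 6.5, MgCl2, DTT, Tween20, BSA · Signal – Cy5 beacon fluorescence read at start and 1 h · Also added – annealed dual-labelled DNA beacon duplex, ATP-started · Schedule – 1 h at 25 °C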
EBNA-1 inhibitor: blocks EBNA-1 binding to DNA | EBNA-1 DNA binding, fluorescence polarization | inhibition, % at 14.8 µM | 300,000 compounds, 0.34% hits; in the data active = inhibition above about 28%
M18AAP inhibitor: PfM18AAP enzyme inhibition | recombinant PfM18AAP, H-Glu-NHMec fluorogenic cleavage | inhibition, % at 7.35 µM | 290,000 compounds, 1.2% hits;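 active = inhibition above the campaign mean inhibition over all tested compounds plus 3 SD, cut at about 28% in these data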
HCV core dimer: HCV core protein dimerization inhibition; TR-FRET GST/Flag-core106 dimerization, 1536-well; inhibition, % at 5 µM; 300,000 compounds, 0.33% hits; AID 1899;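 active = inhibition above the mean of all tested compounds plus 3 SD, set per screening campaign, cut at about 45% in these data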
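Assay system: GST-tagged and Flag-tagged HCV core protein residues 1-106 / Times: compound-protein-antibody incubation 4 h at 22.5 °C / Signal: time-resolved FRET, ex 340 nm, em 617 and 671 nm / Evaluation: % inhibition based on acceptor/donor emission ratio / Benchmarks: wells lacking GST-core106 and wells with excess unlabelled core106 / Repeats: singlicate, one well per compound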
Of the large screens only hits and unclear results are named; the others gave an inactive call. Compounds with a hit are over-represented: about 5.2% of the library has one in this group of screens.

O=c1[nH]n(Cc2ccccc2)c2ccccc12	ALR inh 99
CC1CC2=C(C(=O)O1)C(c1ccccc1)Nc1ccccc1N2 (stereo not given)	ALR inh 98
Cc1cccc(N=C2NC(=O)/C(=C/c3cccn3C)S2)c1C	none
CCOC(=O)C1C(=O)NC(N2CCCCC2)=NC1c1ccccc1 (stereo not given)	none
COc1ccccc1-[n+]1c(C)cc(/C=C2\Sc3ccccc3N2C)cc1C	ALR inh 98, M18AAP inhibitor 48
c1cc(CNC23CC4CC(CC(C4)C2)C3)ccn1	none
CCN(C[C@H]1N[C@@](C)(C(=O)OC)[C@H]2C(=O)N(C)C(=O)[C@@H]12)C(=O)COc1ccccc1	none (no result: ZTA DNA inh, HCV NS3 hel inh, EBNA-1 inhibitor, M18AAP inhibitor, HCV core dimer)
Cc1nnc(Nc2ccc(O)cc2)[nH]c1=O	ALR inh 99
Cc1ccc([N+](=O)[O-])cc1N=Nc1c(C)[nH]n(C(N)=S)c1=O	ALR inh 98
COCCNC(=O)[C@H]1N2C(=O)c3ccccc3C2SC1(C)C (stereo not given in full)	none
O=C1NC(=Nc2ccccc2)S/C1=C/c1cccnc1	none
CN1C(=O)/C(=C2/C=Cc3ccccc3N2CCCS(=O)(=O)O)SC1=S	ALR inh 84
CC(C)Cc1ccccc1S(N)(=O)=O	none
CC(NC(=O)Nc1ccc(O)cc1)(C(F)(F)F)C(F)(F)F	ALR inh 98.4
CCC1CCC(C(=O)NC(C(=O)NCCN2CCOCC2)C(C)C)CC1 (stereo not given)	none
CCn1c2ccccc2c2n[nH]c(=S)nc21	none
O=C(NCc1ccco1)c1ccccc1F	none
Cc1ccc(C(=O)CCNc2ccccc2)o1	ALR inh 97
CCN1C(=O)c2ccc(C(=O)Nc3ccc(O)cc3C)cc2C1=O	ALR inh 99
COc1cc(C2Nc3cc(C)c(C)cc3NC3=C2C(=O)CC(C)(C)C3)ccc1OC(C)=O (stereo not given)	ALR inh 80
CC(=O)N1CCC(C(=O)Nc2ccc(S(=O)(=O)N3CCCCC3)cc2)CC1	none
Cn1nnnc1SCC(=O)NCc1cc([N+](=O)[O-])ccc1O	none
N#Cc1nc(-c2ccco2)oc1NCCc1ccccc1	ALR inh 98
Cc1cc(=O)oc2c(C)c(OC(C)C(=O)NC(Cc3c[nH]c4ccc(O)cc34)C(=O)O)ccc12 (stereo not given)	none
Cc1ccc(S(=O)(=O)N[C@@H](Cc2ccccc2)C(=O)CCl)cc1	ALR inh 98
CN1CCc2[nH]c3ccc(C(=O)NN)cc3c2C1	ALR inh 98
O=C(CN1CCN(c2ccccc2O)CC1)NC(c1ccccc1)c1ccccc1	none
CCN(CC)c1cccc(OCC(=O)N(C)CCC#N)c1	ALR inh 98
COc1cc(/C=N/NC(=O)C2=NNC(=O)C2C)ccc1O (stereo not given)	ALR inh 98
Cc1ccc(C2=CSC3=NNC4(CCCCC4)NN23)cc1	ALR inh 99.6
CCN1/C(=C2\C(=O)N(C)C(=S)N2c2ccccc2)C=Cc2ccccc21	ALR inh 98
COc1ccc(C2=CSC3=NNC4(CCCCC4)NN23)cc1	ALR inh 98.1
COc1ccc(/C=N/NC(=O)CCc2n[nH]c(=O)[nH]c2=O)cc1OC	none (no result: ALR inh)
COC(=O)c1cc(S(=O)(=O)Nc2ccc(C)cn2)c[nH]1	none
O=C(NC(=S)NCCCN1CCOCC1)c1ccc(Br)cc1	none
O=C1NN(c2cccc(Br)c2)C(=O)/C1=C\c1ccc(O)cc1	ALR inh 97.6
O=C(C(Cl)c1ccccc1)N1CCOCC1 (stereo not given)	none
O=C1NC(=O)/C(=C\c2ccc(Br)o2)S1	none
CC(C)c1ccc(/C=C/C(=O)CCC(=O)O)cc1	ALR inh 98
O=C(Nc1nc2ccccc2n1Cc1ccc(Cl)cc1)c1ccco1	none
CSc1ncc(Cl)c(C(=O)NCc2cccnc2)n1	none (no result: ZTA DNA inh, EBNA-1 inhibitor, HCV core dimer)
CCOC(=O)c1sc(NC(=O)C2CC2)cc1C	none
O=C(O)CCC(=O)/C=C/c1ccccc1	none
Cc1ccc(C)c(-c2cc(C(=O)NC3CC3)c3ccccc3n2)c1	ALR inh 94.5 (no result: ZTA DNA inh, EBNA-1 inhibitor, HCV core dimer)
Cc1ccc(-c2nnc(OCc3nc4ccccc4n3C)c3ccccc23)cc1	none (no result: HCV NS3 hel inh, M18AAP inhibitor)
c1ccc(N2CCN(c3nc4ccccc4n4cnnc34)CC2)cc1	ALR inh 97.4
Cc1cc(C(=O)CSc2nnc(N)s2)c(C)n1C1CC1	ALR inh 98 (no result: HCV NS3 hel inh, M18AAP inhibitor)
Cc1c(OCC(=O)NC(Cc2ccc(Cl)cc2)C(=O)O)ccc2c1oc(=O)c1ccccc12 (stereo not given)	ALR inh 88
CCOc1ccc2oc(C(=O)NCc3ccccc3CN3CCCC3)c(C)c2c1	none (no result: HCV NS3 hel inh, EBNA-1 inhibitor, M18AAP inhibitor, HCV core dimer)
O=C(Nc1nc(-c2ccccn2)cs1)c1cccc(S(=O)(=O)N2CCOCC2)c1	none (no result: HCV NS3 hel inh, EBNA-1 inhibitor, M18AAP inhibitor, HCV core dimer)
Cc1ccc(CCNC(=O)CS(=O)Cc2nc(-c3cccs3)oc2C)cc1 (stereo not given)	none (no result: ALR inh)
CC(C)(C)OC(=O)NCc1n[nH]c(=S)n1C1CC1	ALR inh 86
CN(CC(=O)Nc1ccc(Cl)c(C(F)(F)F)c1)C(=O)CCN1C(=O)C2CC=CCC2C1=O (stereo not given)	none (no result: HCV NS3 hel inh, M18AAP inhibitor)
COc1ccc(NC2CCCN(C(=O)C3=NN(C)C(=O)CC3)C2)cc1OC (stereo not given)	ALR inh 98
O=C(Nc1nc2c(s1)CCCC2)c1ccc(Br)s1	ALR inh 97.9
O=C(O)/C=C\C(=O)Nc1ccc(N2CCN(c3ccc(Cl)cc3)CC2)cc1	ALR inh 98.5
CCCCn1c(-c2nn(C)c(C)c2Cl)n[nH]c1=S	none
CCN1C(=O)/C(=C/C=C2/CCCN2C)OC1=S	ALR inh 98
CCOC(=O)c1cnc2ccc(OC)cc2c1Nc1ccc(N2CCN(C)CC2)cc1	ALR inh 99 (no result: ZTA DNA inh, EBNA-1 inhibitor, HCV core dimer)
OCCn1c(-c2ccc(F)cc2)csc1=Nc1ccccc1	ALR inh 96, M18AAP inhibitor 41
COC(=O)Cc1ccc2sc(-c3ccccc3)nc2c1	none (no result: ALR inh)
O=C1c2ccccc2C(=O)c2c(Nc3ccc(CCO)cc3)ccc(O)c21	none
COc1ccc(-n2nc(C(=O)O)nc2-c2ccccc2)cc1	ALR inh 100
Cc1cc(C)cc(C(=O)N(Cc2ccco2)c2c(N)n(Cc3ccccc3)c(=O)[nH]c2=O)c1	none (no result: HCV NS3 hel inh, EBNA-1 inhibitor, M18AAP inhibitor, HCV core dimer)
C=CCn1c(-c2cc(-c3ccc(C)cc3)nc3ccccc23)n[nH]c1=S	ALR inh 94
N#Cc1c2ccccc2nc2ccccc12	none
O=C(CC1CCCC1)N1CCCC(Nc2cccc(F)c2)C1 (stereo not given)	ALR inh 92
O=C(O)/C=C\C(=O)Nc1ccc(N2CCN(c3cccc(Cl)c3)CC2)cc1	ALR inh 98.5
Cc1ccc(C)n1-c1cccc(C(=O)O)c1	ZTA DNA inh 77.5 (no result: HCV NS3 hel inh, M18AAP inhibitor)
